Results on 5 compounds are retold here after article PMC3423956 (European journal of medicinal chemistry, 2009).

A short description of one series: Stability in solution. The series is classed as physicochemical. To be noted: for conversion to ACV: water. The essentials: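 Test compound was diluted from a freshly made stock into water and into methanol. Half was kept at room temperature and half in the autosampler at 4°C. Samples were injected every 15 min for 2 hr, then hourly, daily and weekly. Analysis was LC-MS/MS on a C18 column (ammonium formate pH 3 or water / methanol gradient, 30°C, ESI+, SRM). Guanine-analog formation was quantified against parent-nucleoside and acyclovir calibrations (10–1000 nM).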

Series [1] concerns herpes simplex virus (HSV). The note with it: cited from earlier work.
For series [2], the system named is HCV subgenomic RNA replicon. Kind of series: Anti-HCV activity in Huh-7 cells with HCV subgenomic RNA replicon system. The series is classed as cell-based. To be noted: Hepatitis C virus, Huh-7, read-out: Anti-HCV activity Huh-7 cells EC50, Huh-7 cells, HCV replicon.
The next series has as its system HSV-1 (strain F). Kind of series: HSV-1 plaque reduction assay in Vero cells. The note with it: Human alphaherpesvirus 1, Vero. The series is classed as cell-based.

As to `COc1ccc(-c2cn3c(O)c4ncn(COCCO)c4nc3n2)cc1` [Compound 3, 6-(4-MeOPh)-TACV], the results for the “conversion to ACV” value in the series “Stability in solution” (after 3 weeks) and in the series “Stability in solution” (after 4 days) were 35% and 4%, respectively. In addition, the “activity against herpes simplex virus (HSV) compared with parent” value in series [1] was “as active as their parent congeners”.
With `C[C@@]1(O)[C@H](O)[C@@H](CO)O[C@H]1n1cnc2c(=O)n3cc(-c4cccs4)[nH]c3nc21` [Compound 39, 3-(β-D-2-C-Methyl-ribofuranosyl)-3,9-dihydro-6-(2-thienyl)-9-oxo-5H-imidazo-[1,2-a]purine], in series [2], the half-maximal effective concentration (EC50) is under 10000 nM. Moreover, in “Stability in solution” (after 3 weeks), the “reversion to parent nucleoside (7 or 8)” value is 60%.
With `COc1ccc(-c2cn3c(=O)c4ncn([C@@H]5O[C@H](CO)[C@@H](O)[C@@]5(C)O)c4nc3[nH]2)cc1` [Compound 36, 3-(β-D-2-C-Methyl-ribofuranosyl)-3,9-dihydro-6-(4-methoxy-phenyl)-9-oxo-5H-imidazo-[1,2-a]purine], the EC50 in series [2] was under 10000 nM. In addition, in the series “Stability in solution” (after 3 weeks), the “reversion to parent nucleoside (7 or 8)” value is recorded as 30%.
As to `COc1ccc(-c2cn3c(=O)c4ncn([C@H]5C[C@H](N=[N+]=[N-])[C@@H](CO)O5)c4nc3[nH]2)cc1` [Compound 32, 3-(3-Azido-2,3-dideoxy-β-D-erythro-pentofuranosyl)-3,9-dihydro-6-(4-methoxyphenyl)-9-oxo-5H-imidazo-[1,2-a]purine], the “reversion to parent nucleoside (7 or 8)” value in “Stability in solution” (after 3 weeks) came to 60%.
Take `Nc1nc2c(ncn2COCCO)c(=O)[nH]1` [ACV, acyclovir]: the EC50 with HSV-1 (strain F) (read-out: Activity against HSV-1 EC50) was 75 nM. The EC90 in the series on HSV-1 (strain F) (read-out: Activity against HSV-1 EC90) was determined as 700 nM.
